From ChEMBL document CHEMBL1137383, “New efficient substrates for semicarbazide-sensitive amine oxidase/VAP-1 enzyme: analysis by SARs and computational docking” (J Med Chem, 2006)

B1: Amine oxidase [copper-containing] 3 (Homo sapiens), Q16853 (protein)
chain: MNQKTILVLLILAVITIFALVCVLLVGRGGDGGEPSQLPHCPSVSPSAQPWTHPGQSQLFADLSREELTAVMRFLTQRLGPGLVDAAQARPSDNCVFSVELQLPPKAAALAHLDRGSPPPAREALAIVFFGRQPQPNVSELVVGPLPHPSYMRDVTVERHGGPLPYHRRPVLFQEYLDIDQMIFNRELPQASGLLHHCCFYKHRGRNLVTMTTAPRGLQSGDRATWFGLYYNISGAGFFLHHVGLELLVNHKALDPARWTIQKVFYQGRYYDSLAQLEAQFEAGLVNVVLIPDNGTGGSWSLKSPVPPGPAPPLQFYPQGPRFSVQGSRVASSLWTFSFGLGAFSGPRIFDVRFQGERLVYEISLQEALAIYGGNSPAAMTTRYVDGGFGMGKYTTPLTRGVDCPYLATYVDWHFLLESQAPKTIRDAFCVFEQNQGLPLRRHHSDLYSHYFGGLAETVLVVRSMSTLLNYDYVWDTVFHPSGAIEIRFYATGYISSAFLFGATGKYGNQVSEHTLGTVHTHSAHFKVDLDVAGLENWVWAEDMVFVPMAVPWSPEHQLQRLQVTRKLLEMEEQAAFLVGSATPRYLYLASNHSNKWGHPRGYRIQMLSFAGEPLPQNSSMARGFSWERYQLAVTQRKEEEPSSSSVFNQNDPWAPTVDFSDFINNETIAGKDLVAWVTAGFLHIPHAEDIPNTVTVGNGVGFFLRPYNFFDEDPSFYSADSIYFRGDQDAGACEVNPLACLPQAAACAPDLPAFSHGGFSHN
B2: Amine oxidase [copper-containing] 3 (Mus musculus), O70423 (protein)
chain: MTQKTTLVLLALAVITIFALVCVLLAGRSGDGGGLSQPLHCPSVLPSVQPRTHPSQSQPFADLSPEELTAVMSFLTKHLGPGLVDAAQARPSDNCVFSVELQLPAKAAALAHLDRGGPPPVREALAIIFFGGQPKPNVSELVVGPLPHPSYMRDVTVERHGGPLPYYRRPVLDREYQDIEEMIFHRELPQASGLLHHCCFYKHQGQNLLTMTTAPRGLQSGDRATWFGLYYNLSGAGFYPHPIGLELLIDHKALDPALWTIQKVFYQGRYYESLTQLEDQFEAGLVNVVLVPNNGTGGSWSLKSSVPPGPAPPLQFHPQGPRFSVQGSQVSSSLWAFSFGLGAFSGPRIFDIRFQGERVAYEISVQEAIALYGGNSPASMSTCYVDGSFGIGKYSTPLIRGVDCPYLATYVDWHFLLESQAPKTLRDAFCVFEQNQGLPLRRHHSDFYSHYFGGVVGTVLVVRSVSTLLNYDYIWDMVFHPNGAIEVKFHATGYISSAFFFGAGEKFGNRVGAHTLGTVHTHSAHFKVDLDVAGLKNWAWAEDMAFVPTIVPWQPEYQMQRLQVTRKLLETEEEAAFPLGGATPRYLYLASNHSNKWGHRRGYRIQILSFAGKPLPQESPIEKAFTWGRYHLAVTQRKEEEPSSSSIFNQNDPWTPTVNFTDFISNETIAGEDLVAWVTAGFLHIPHAEDIPNTVTAGNSVGFFLRPYNFFDEDPSFHSADSIYFREGQDATACEVNPLACLSQTATCAPEIPAFSHGGFAYRDN

Key:
[1] = substrate: NCCc1ccccc1; test: (§1) Binding affinity to human SSAO
Outline: (§2)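 Recombinant human VAP-1 (0.1 µg protein/assay), Amplex Red/HRP H2O2 fluorimetry in 0.2 mol/L phosphate pH 7.4, 37 °C, 50 min; semicarbazide-insensitive H2O2 subtracted. Km and Vmax from nonlinear Michaelis-Menten fit across substrate concentrations; means of four independent measurements.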

[2] = substrate: NCCCCc1ccccc1; test: as §1; outline: as §2
[3] = substrate: Cc1ccc(CN)cc1F; test: as §1; outline: as §2
[4] = substrate: NCCCc1ccccc1; test: as §1; outline: as §2
[5] = substrate: NCc1cccc(CNC(=O)CI)c1; test: as §1; outline: as §2
[6] = substrate: NCCc1ccc(F)cc1; test: as §1; outline: as §2
[7] = substrate: NCc1ccccc1; test: as §1; outline: as §2
[8] = substrate: NCc1cccc(CNC(=O)c2ccccc2)c1; test: as §1; outline: as §2
[9] = substrate: C=CCOC(=O)NCc1cccc(CN)c1; test: as §1; outline: as §2
[10] = substrate: NCc1ccc(F)cc1; test: as §1; outline: as §2
[11] = substrate: NCCc1ccccc1; test: (§3) Binding affinity to mouse SSAO
Outline: (§4)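 Mouse adipose membranes (1 µg protein/assay) assayed by Amplex Red/HRP H2O2 fluorimetry, 0.2 mol/L phosphate pH 7.4, 37 °C, 50 min, semicarbazide-insensitive signal subtracted. Km and Vmax by nonlinear Michaelis-Menten fitting; means of four independent measurements.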

[12] = substrate: NCCCCc1ccccc1; test: as §3; outline: as §4
[13] = substrate: Cc1ccc(CN)cc1F; test: as §3; outline: as §4
[14] = substrate: NCCCc1ccccc1; test: as §3; outline: as §4
[15] = substrate: NCc1cccc(CNC(=O)CI)c1; test: as §3; outline: as §4
[16] = substrate: NCCc1ccc(F)cc1; test: as §3; outline: as §4
[17] = substrate: NCc1ccccc1; test: as §3; outline: as §4
[18] = substrate: NCc1cccc(CNC(=O)c2ccccc2)c1; test: as §3; outline: as §4
[19] = substrate: C=CCOC(=O)NCc1cccc(CN)c1; test: as §3; outline: as §4
[20] = substrate: NCc1ccc(F)cc1; test: as §3; outline: as §4

Row | Protein | Km [1] [µM] | Km [2] [µM] | Km [3] [µM] | Km [4] [µM] | Km [5] [µM] | Km [6] [µM] | Km [7] [µM] | Km [8] [µM] | Km [9] [µM] | Km [10] [µM] | Km [11] [µM] | Km [12] [µM] | Km [13] [µM] | Km [14] [µM] | Km [15] [µM] | Km [16] [µM] | Km [17] [µM] | Km [18] [µM] | Km [19] [µM] | Km [20] [µM]
1 | B1 | 3720 | 280 | 405 | 1670 | 525 | 1900 | 224 | 630 | 569 | 205 | – | – | – | – | – | – | – | – | – | –
2 | B2 | – | – | – | – | – | – | – | – | – | – | 34.8 | 11.3 | 14.8 | 27 | 29.8 | 88.8 | 15.4 | 12.8 | 11.5 | 15.7
